Results on twelve compounds are retold here after ChEMBL document CHEMBL1149263, “Structure-activity relationships in platelet-activating factor. 12. Synthesis and biological evaluation of platelet-activating factor antagonists with anti-HIV-1 activity” (J Med Chem, 2004).

For one data set, the species on record is Mus musculus. The data set can be described thus: Blood-brain transfer coefficient in OF1 mouse by in situ brain perfusion method. The following applies: in vivo. The format is ADME, organism-based. The procedure, abridged:
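In situ brain perfusion in anaesthetized mice (ip xylazine 8 mg/kg, ketamine 140 mg/kg) through a right common carotid catheter. Perfusate was bicarbonate-buffered saline with 9 mM D-glucose, gassed 95% O2/5% CO2, pH 7.4, 37 °C, carrying [³H]tracer at 0.3–0.4 μCi/mL, with [¹⁴C]sucrose as vascular marker. Brain distribution volume was computed from right-hemisphere radioactivity; five animals.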

The nature of data set [1]: Cytotoxicity against human MDM cells by neutral red staining. In kind it is cell-based. Put shortly: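 Fifty percent cytotoxic concentration in monocyte-derived macrophages, assessed by neutral red staining.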
Data set [2] is described as follows: Cytotoxicity against human MDM cells by neutral red staining at 10 uM. The format is cell-based.
Data set [3] in a line: Cytotoxicity against human MDM cells by neutral red staining at 1 uM. In kind it is cell-based.
In another data set the test system is Plasma. The data set is described as follows: Inhibition of PAF-induced platelet aggregation in rabbit platelet-rich plasma. The format is functional. The following applies: Oryctolagus cuniculus. Put shortly:
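Rabbit platelet-rich plasma was prepared from New Zealand rabbit auricular-artery blood collected in 3.8% citrate (pH 7.4) and spun 15 min at 1200 rpm. Antagonists in EtOH (10⁻² to 10⁻⁷ M) were added to stirred PRP for 2 min, then challenged with 2.5 nM PAF. Aggregation was followed by light transmission against a PAF-alone control. IC50 was taken from dose–response curves (five or six determinations).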

Data set [4] concerns Human immunodeficiency virus 1. The data set can be described thus: Inhibition of HIV1 BAL replication in MDM cells assessed by measuring reverse transcriptase at 100 uM. The following applies: Human immunodeficiency virus 1, BAL. In kind it is functional. Put shortly:
(§1)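 Monocyte-derived macrophages were infected with the macrophage-tropic HIV-1/Ba-L strain. HIV-1 replication was read as reverse transcriptase activity in culture supernatants. Values come from a single measurement.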

Data set [5] concerns Human immunodeficiency virus 1. The data set is described as follows: Antiviral activity against HIV1 BAL in human MDM cells. In kind it is functional, organism-based. Conditions: Human immunodeficiency virus 1, BAL; call rule not given here. The procedure, abridged: as §1
A short description of data set [6]: Partition coefficient, log P of the compound. In kind it is physicochemical. The following applies: octanol/water.
Data set [7] relates to Rattus norvegicus. The data set can be described thus: Cmax in Sprague-Dawley rat at 100 mg/kg, iv normalized to 1 mg/kg. The format is ADME, organism-based. Set-up: dose 100 mg/kg, route intravenous. Conditions: in vivo. The procedure, abridged:
(§2)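 Single dose given to male Sprague–Dawley rats, three animals. Each animal received 100 mg/kg iv and 500 mg/kg orally. Plasma Cmax, t1/2, AUC and oral bioavailability were determined, and all parameters were normalized to a 1 mg/kg dose so the two routes could be compared.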

Data set [8] in a line: Half life in Sprague-Dawley rat at 100 mg/kg, iv normalized to 1 mg/kg. In kind it is ADME, organism-based. The following applies: in vivo. The procedure, abridged: as §2
In data set [9] the test system is Rattus norvegicus. The data set is described as follows: AUC in Sprague-Dawley rat at 100 mg/kg, iv normalized to 1 mg/kg. The format is ADME, organism-based, Plasma. Conditions: in vivo. Put shortly:
as §2

The subject of data set [10] is Rattus norvegicus. The data set is described as follows: Cmax in Sprague-Dawley rat at 500 mg/kg, po normalized to 1 mg/kg. The format is ADME, organism-based. Set-up: dose 500 mg/kg, route oral. The following applies: in vivo. The procedure, abridged:
as §2

Data set [11] is described as follows: Half life in Sprague-Dawley rat at 500 mg/kg, po normalized to 1 mg/kg. In kind it is ADME, organism-based. Conditions: in vivo. The procedure, abridged:
as §2

Data set [12] relates to Rattus norvegicus. The data set can be described thus: AUC in Sprague-Dawley rat at 500 mg/kg, po normalized to 1 mg/kg. In kind it is ADME, organism-based, Plasma. Conditions: in vivo. The procedure, abridged:
as §2

The nature of data set [13]: Bioavailability in Sprague-Dawley rat at 500 mg/kg, po normalized to 1 mg/kg. In kind it is ADME, organism-based. The following applies: in vivo. Put shortly: as §2

Turning to `[3H]COc1c(OC)cc(C(=O)N2CCN(C(=O)c3cc(OC)c(OC)c(OC)c3)C(COC(=O)N(CC)CC)C2)cc1OC` (stereo not drawn), the Kin in the data set filed under Mus musculus turned out to be 1.02 µL/s/g.

On to `CCN(CC)C(=S)OCC1CN(C(=O)c2cc(OC)c(OC)c(OC)c2)CCN1C(=O)c1cc(OC)c(OC)c(OC)c1` (stereo not drawn), for which the CC50 in data set [1] was > 1 µM. For the same compound, the Activity entry in [2] is reported as “Toxic”; in data set [3], “Not Active”. Besides, the IC50 with Plasma was > 5 µM.

With `CCCN(CCC)C(=O)OCC1CN(C(=O)c2cc(OC)c(OC)c(OC)c2)CCN1C(=O)c1cc(OC)c(OC)c(OC)c1` (stereo not drawn), the CC50 in [1] is > 100 µM. This compound showed an inhibition at 100 µM in data set [4] of 66%. This compound gave an IC50 in the data set with Plasma of 0.37 µM.

Take `CCCCNC(=O)OCC1CN(C(=O)c2cc(OC)c(OC)c(OC)c2)CCN1C(=O)c1cc(OC)c(OC)c(OC)c1` (stereo not drawn): the values for the IC50 (in data set [5]; in the data set on Plasma) were 10 µM and 0.67 µM, respectively. In [1], the CC50 is > 100 µM.

For the compound `CCC(=O)OCC1CN(C(=O)c2cc(OC)c(OC)c(OC)c2)CCN1C(=O)c1cc(OC)c(OC)c(OC)c1` (stereo not drawn), the IC50 in data set [5] is > 100 µM; in the data set with Plasma it was 0.158 µM. Also, the CC50 in data set [1] is > 100 µM.

For `COc1cc(C(=O)N2CCN(C(=O)c3cc(OC)c(OC)c(OC)c3)C(CNC(=O)OC(C)C)C2)cc(OC)c1OC` (stereo not drawn), the IC50 came out at 25 µM in [5] and 5 µM with Plasma. Further, the CC50 in data set [1] was > 100 µM.

As to `CCCN(CCC)C(=O)NCC1CN(C(=O)c2cc(OC)c(OC)c(OC)c2)CCN1C(=O)c1cc(OC)c(OC)c(OC)c1` (stereo not drawn), the IC50 (in data set [5]; in the data set with Plasma) was > 10 µM in each case. In addition, in data set [1], the CC50 was > 100 µM.

For `CCCCCCNC(=O)NCC1CN(C(=O)c2cc(OC)c(OC)c(OC)c2)CCN1C(=O)c1cc(OC)c(OC)c(OC)c1` (stereo not drawn), the IC50 is 1 µM in data set [5] and > 10 µM in the data set on Plasma. For the same compound, the CC50 in data set [1] was > 100 µM.

With `COc1cc(C(=O)N2CCN(C(=O)c3cc(OC)c(OC)c(OC)c3)C(CNC(=O)Nc3c(C)cccc3C)C2)cc(OC)c1OC` (stereo not drawn), the IC50 is 32 µM in data set [5] and > 10 µM with Plasma. The CC50 in data set [1] was > 100 µM.

With `CCN(CC)C(=O)NCC1CN(C(=O)c2cc(OC)c(OC)c(OC)c2)CCN1C(=O)c1cc(OC)c(OC)c(OC)c1` (stereo not drawn), the IC50 in [5] was 40 µM; in the data set with Plasma, > 10 µM. Moreover, the CC50 in [1] is > 100 µM.

Take `COc1cc(C(=O)N2CCN(C(=O)c3cc(OC)c(OC)c(OC)c3)C(COC(=S)N(C)C)C2)cc(OC)c1OC` (stereo not drawn): in data set [1], the CC50 was > 100 µM. In [4], 100 µM produced 76% inhibition. In the data set with Plasma, this compound showed an IC50 of 1.6 µM.

On to `CCN(CC)C(=O)OCC1CN(C(=O)c2cc(OC)c(OC)c(OC)c2)CCN1C(=O)c1cc(OC)c(OC)c(OC)c1` (stereo not drawn) [PMS-601], for which the logP in [6] amounted to 0.8. Also, the IC50 is 11 µM in data set [5] and 8 µM in the data set on Plasma. In data set [1], the CC50 is > 1000 µM. The Cmax worked out at 861 ng/mL with Rattus norvegicus [7] and 33 ng/mL in the data set on Rattus norvegicus [10]. In addition, the results for the half-life in data set [8] and in [11] were 2.14 h and 2.29 h, respectively. Also, the area under the curve (AUC) in the data set on Rattus norvegicus [9] amounted to 1828 ng·h/mL; in the data set with Rattus norvegicus [12] it was 177 ng·h/mL. Further, the bioavailability in data set [13] amounted to 10.9%.
